Bioassay records: PubChem BioAssay, several laboratories
SENP1 FRET inh: SENP1 (human) catalytic domain inhibition | Q9P0U3 | recombinant SENP1 catalytic domain, CyPet-SUMO1-YPet FRET cleavage | inhibition, % at 10 µM | hit rate 0.21% among 360,000;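 active means inhibition at least 30% at 10 µM, raw YFP signal under a set limit, fluorescence ratio 0.5 to 1.5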;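 further: 0% = enzyme with DMSO and 100% = no enzyme wells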
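Test system: hSENP1 catalytic domain, recombinant; Amount: 20 pM final SENP1 enzyme; Medium: Tris pH 8 buffer plus EDTA, NaCl, BME, BSA, NP40, catalase; Schedule: 50 min enzyme reaction, room temperature, light-protected; Technique: FRET fluorescence in CFP and YFP emission channels; Controls: no-enzyme wells low, DMSO-plus-enzyme wells high control.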
TPT1 inhibitor: inhibitors of Candida albicans tRNA 2'-phosphotransferase TPT1; recombinant caTPT1, FP RNA substrate dephosphorylation; inhibition, % at 5 µM; hit rate 0.81% among 300,000; AID 1962;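 active means inhibition above the mean of all tested compounds plus 3 SD, set per screening campaign, cut at about 24% in these data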;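 further: plate controls were DMSO alone for no effect and ferristatin control at 100 nM for full effect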
HNF4A DNA FP: change in binding of human HNF4 alpha to DNA; HNF4a-FITC DNA binding, fluorescence polarization, 1 h; activity change, % at 10 µM; P41235; hit rate 0.3% among 360,000; in the data active means activity change above about 30%, passing the limit was not always enough
CSN deneddyl inh: blocks human CSN-mediated cullin deneddylation | inhibition, % at 12.5 µM | Purified CSN, SCF-Nedd8-OG deneddylation, fluorescence polarization | hit rate 0.38% among 360,000 | AID 651999;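 active means pattern-corrected inhibition above about 35%, with an unprinted fluorescence ratio check between 0.5 and 1.5, limit read from the data, passing the limit was not always enough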;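 further: 0% = enzyme with substrate and 100% = substrate without enzyme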
Target sequence (Q92905 whole entry, looked up, one chain of several): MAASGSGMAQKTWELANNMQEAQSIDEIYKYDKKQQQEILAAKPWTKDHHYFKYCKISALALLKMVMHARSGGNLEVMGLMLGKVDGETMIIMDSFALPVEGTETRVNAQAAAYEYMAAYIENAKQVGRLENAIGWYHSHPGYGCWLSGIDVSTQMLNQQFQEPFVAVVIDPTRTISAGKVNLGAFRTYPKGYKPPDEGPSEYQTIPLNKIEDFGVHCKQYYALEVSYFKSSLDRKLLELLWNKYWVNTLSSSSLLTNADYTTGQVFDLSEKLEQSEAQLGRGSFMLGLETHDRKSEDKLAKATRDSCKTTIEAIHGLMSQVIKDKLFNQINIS
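Assay system: purified human Csn5 enzyme expressed in HEK293T cells; Input: 0.24 nM Csn5 enzyme, final concentration; Reagent: 10 nM SCFSkp2-Nedd8OG; Compound dosing: 12.5 µM single point; Times: reaction 90 min, room temperature; Technique: fluorescence polarization readout.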
Rpn11 block: inhibitors of human proteasome Rpn11. O00487. human 26S proteasome, Ub4-pepOG fluorescence polarization; 20S core pre-blocked with epoxomicin. inhibition, % at 20 µM. hit rate 0.59% among 360,000;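 active means inhibition at 20 µM, scaled to each plate's controls, above about 33%, limit read from the data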
Target sequence (O00487 whole entry, looked up): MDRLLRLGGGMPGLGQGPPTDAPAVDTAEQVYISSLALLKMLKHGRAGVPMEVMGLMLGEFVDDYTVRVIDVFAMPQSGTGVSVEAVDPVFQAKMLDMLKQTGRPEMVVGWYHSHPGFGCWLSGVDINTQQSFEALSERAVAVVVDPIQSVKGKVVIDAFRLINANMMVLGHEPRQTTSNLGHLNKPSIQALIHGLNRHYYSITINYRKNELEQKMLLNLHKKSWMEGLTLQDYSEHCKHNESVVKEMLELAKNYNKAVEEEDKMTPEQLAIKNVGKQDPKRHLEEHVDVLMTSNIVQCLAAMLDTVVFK
* marks the source's active call; other numbers are inactive results; · = no result shown. A selection: hits, their analogues and other compounds. The true share with any hit is near 1.6%.

SMILES | SENP1 FRET inh | TPT1 inhibitor | HNF4A DNA FP | CSN deneddyl inh | Rpn11 block
CNc1ccc(Cl)cc1S(=O)(=O)c1ccccc1[N+](=O)[O-] | -2 | · | 1 | 1 | -1
CCOc1ccccc1C(=O)Nc1ccc(-n2nncc2C(C)(C)C)cc1 | 1 | -3 | 70* | -6 | -12
CC(=O)c1cccc(OCC(=O)Nc2cccc(C(=O)Nc3c(C)n(C)n(-c4ccccc4)c3=O)c2)c1 | -1 | · | 3 | -4 | -2
C=CCCC(=O)N1C[C@H]2CON(C)[C@H]2C[C@H]1c1cccc(N2CCOCC2)c1 | 2 | · | -6 | -3 | 1
Cc1ccc(-c2nc3cccnc3s2)cc1NC(=O)C1c2ccccc2Oc2ccccc21 | -36 | · | 40* | 36* | 23
COC(=O)C1=C(C)N(C)C(=O)NC1c1c(OC)ccc2ccccc12 (centres undefined) | -1 | 1 | 5 | -1 | -2
CCCc1cc(=O)[nH]c(SCC(=O)Nc2sc3c(c2C(N)=O)CCCC3)n1 | -20 | · | 4 | -3 | 7
CC[C@@]1(O)C(=O)OCc2c1cc1n(c2=O)Cc2cc3c(N)cccc3nc2-1 | 32* | -4 | -7 | 2 | -16
Cc1cc(NS(=O)(=O)c2ccc(NC(=O)c3cc4c(=O)n5ccccc5nc4s3)cc2)nc(C)n1 | -27 | · | -10 | 9 | 17
COc1ccc(-c2csc(-n3ncc(-c4ccccn4)c3N)n2)cc1 | 1 | 0 | 28* | 1 | 1
CCS(=O)(=O)Nc1ccc(-c2nnc(SCC(=O)c3ccc(NC(C)=O)c(OC)c3)o2)cc1 | 1 | -5 | 2 | 46* | 37
CCn1c(SCC(=O)Nc2oc(-c3ccccc3)c(-c3ccccc3)c2C#N)nnc1-c1cc(OC)cc(OC)c1 | 0 | -2 | 14 | 70* | 8
O=C(Cn1cnnn1)NC1CCCN(Cc2ccccc2F)C1 (centres undefined) | -2 | -1 | 1 | -1 | 0
Cc1cc(NC(=O)c2cc(-c3ccccn3)nc3ccc(Br)cc23)no1 | -1 | -1 | 4 | 44* | 2
O=C1c2cccc3cc([N+](=O)[O-])cc(c23)C(=O)N1CCN1CCCC1 | 70* | · | -22 | -5 | -31
O=C(CCc1nnc(CCCc2ccccc2)o1)NCC(F)(F)F | 4 | -2 | -2 | 2 | 6
COc1ccc(NC(=O)COC(=O)CCNC(=O)c2ccco2)cc1Cl | 1 | · | 5 | -3 | -8
COc1ccc(N(C(=O)c2ccncc2)S(=O)(=O)c2ccccc2)cc1 | 1 | -5 | 1 | 1 | -7
NC(=O)c1c(N)[nH]c(C(=O)c2ccccc2)c1-c1ccccc1Br | -28 | · | 4 | 108* | ·
O=C1NC(=S)SC1=Cc1ccccn1 | 6 | · | 64* | 1 | 34
O=C(C=Cc1cccs1)c1ccccc1 | -1 | · | 1 | 6 | -7
O=[N+]([O-])c1ccc2c(c1)nnn2-c1ccccc1 | 1 | -1 | -1 | 2 | 4
NS(=O)(=O)c1ccc(NC(=O)COC(=O)/C=C/c2ccc([N+](=O)[O-])cc2)cc1 | 3 | -2 | 0 | 1 | 6
C#CCOCCOCCOCCNc1nc(N2CCN(C(=O)CCCCCCCCCCNC(=O)[C@H](CCCCN)n3cc(CCO)nn3)CC2)nc(N2CCN(C(=O)CCCCCCCCCCNC(=O)[C@H](CCCCN)n3cc(CCO)nn3)CC2)n1 | -13 | 0 | 131 | 104* | 8
CN(C)c1ccc(C=C2SC(=S)NC2=O)cc1 | -34 | · | 197 | 105* | ·
SMILES | SENP1 FRET inh | TPT1 inhibitor | HNF4A DNA FP | CSN deneddyl inh | Rpn11 block
COCC(C)n1c(-c2ccc3c(c2)NC(=O)CO3)csc1=Nc1ccc(OC(F)F)cc1 (centres undefined) | 2 | 0 | 1 | -6 | 1
CC(/C=C/c1ccc(N(C)C)cc1)=N\N=C1\NC(=O)CC(C(=O)Nc2ccccc2)S1 (centres undefined) | -24 | 19 | 34* | 6 | ·
COc1cc2c(cc1OC)CN(CC(=O)Nc1ccc(S(=O)(=O)N3CCCC3)cc1)CC2 | -9 | 0 | 0 | 0 | 2
CCCN1CCc2c(sc(NC(=O)c3ccc(S(=O)(=O)N4CCN(C(=O)OCC)CC4)cc3)c2C(N)=O)C1 | -31 | 156* | 92* | 52* | ·
O=C1CC[C@@H]2CC3(C[C@@H]4CCN1[C@H]24)Nc1ccccc1NC3=NC1CCCCC1 (some centres undefined) | 0 | · | 0 | -1 | 8
O=C(Nc1nc2ccc(S(=O)(=O)N3CCCCC3)cc2s1)c1ccncc1 | -3 | 0 | 26 | 1 | 11
Cc1ccc(C)n1-c1cccc(C(=O)O)c1 | · | 51* | · | · | ·
Cc1nnc(NC(=O)C2CCCN2S(=O)(=O)c2ccc(Cl)cc2)s1 (centres undefined) | 1 | 2 | 1 | -4 | 0
O=C1CCCCC1Sc1nnc(Nc2ccccc2)s1 (centres undefined) | 1 | -1 | 4 | 45* | 2
COc1cc(-c2ccc3oc(-c4ccsc4)cc(=O)c3c2)cc(OC)c1OC | 2 | · | 0 | 1 | 18
CCCOc1ccc(C2/C(=C(/O)c3ccc(F)cc3)C(=O)C(=O)N2CCCN(C)C)cc1 (centres undefined) | -2 | 0 | 4 | 39* | 6
COc1cc(/C=N/NC(=O)c2nnn(-c3nonc3N)c2-c2cccs2)ccc1O | 2 | -5 | -2 | 5 | -8
O=C(Nc1ccccc1N1CCCC1)c1ccccc1F | -2 | -2 | 38* | 0 | -3
CC1S/C(=N/N=C/c2ccco2)N(Cc2ccccc2)C1=O (centres undefined) | 4 | -2 | 5 | 4 | 14
C=CCN1C(=O)C2(NC(=O)c3ccccc3N2)c2ccccc21 (centres undefined) | -13 | -7 | 81* | 4 | -4
Cc1cc(O)c(C=O)c2c1C(=O)Oc1c(CO)c(O)c3c(c1O2)C(O)OC3=O (centres undefined) | 30* | 5 | -60 | 27 | ·
CC[C@H](C)[C@H]1CNC(=S)N1CC1CCN(CC)CC1 | 3 | · | -4 | 0 | 2
CCCCN(C)CC(O)Cn1cc(/C=C/C(=O)c2ccc(C)cc2)c2ccccc21 (centres undefined) | -28 | 18 | 7 | 14 | 46*
CC(C)c1cccc(-c2ccc3c(c2)S(=O)(=O)c2cccc(C(=O)O)c2C3=O)c1 | -8 | · | -2 | 3 | 3
CC(C)CN=Cc1c(O)c([N+](=O)[O-])cc2oc3c(c12)CCCC3 | 32* | 10 | 4 | -10 | 5
O=C(COC(=O)/C=C/c1ccc([N+](=O)[O-])cc1)Nc1ccc(F)cc1 | 3 | · | -1 | 42* | 3
CN(C)CCCNc1nc2cc(-c3ccsc3)sc2c(=O)n1C | 1 | · | 4 | 0 | 1
CC(=O)Nc1ccc(S(=O)(=O)Nc2nc3ccccc3nc2Nc2ccc(S(N)(=O)=O)cc2)cc1 | -56 | -1 | 3 | -3 | -12
COc1cccc(/C=C2/SC(=S)N(CCCC(=O)Nc3ccc(O)cc3)C2=O)c1 | 0 | 2 | 3 | -1 | -5
CCCCCCC(C)n1cc(C(C)=O)c(=O)[nH]c1=O (centres undefined) | 2 | 1 | 0 | 50* | 2
Cc1ccc(C)c(N(CC(=O)NC2CCCC2)C(=O)CCC(=O)Nc2nccs2)c1 | 0 | 1 | 1 | 2 | 2
